Source: PubChem
Most compounds without a hit are left out; they make up all but 2.2% or so of the library.
CHRM5 agonist – CHRM5 agonism in calcium assay; P08912; CHO-K1 hM5 cells, Fluo-8 calcium fluorescence; 0% DMSO wells, 100% maximal acetylcholine response; activation, % at 3 µM; 360,000 compounds, 0.19% hits;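 active = activation above the run's mean over test compounds plus 3 SD, cut at about 23% in these data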;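 also: signal is peak over basal fluorescence ratio across the kinetic read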
CHRM1 antagonist – blocks human M1 muscarinic receptor. inhibition, % at 3 µM. 360,000 compounds, 1.3% hits. P11229. CHO-K1 hM1, Fluo-8 calcium fluorescence, ACh EC80 antagonist;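 active = percent inhibition above its own plate's cutoff, namely the mean of that plate's compound wells plus 3 SD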;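 also: peak over basal fluorescence ratio during 140 s after agonist addition; 0% = ACh EC80 plus DMSO and 100% = DMSO alone without agonist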
Target sequence (P11229 whole entry, looked up): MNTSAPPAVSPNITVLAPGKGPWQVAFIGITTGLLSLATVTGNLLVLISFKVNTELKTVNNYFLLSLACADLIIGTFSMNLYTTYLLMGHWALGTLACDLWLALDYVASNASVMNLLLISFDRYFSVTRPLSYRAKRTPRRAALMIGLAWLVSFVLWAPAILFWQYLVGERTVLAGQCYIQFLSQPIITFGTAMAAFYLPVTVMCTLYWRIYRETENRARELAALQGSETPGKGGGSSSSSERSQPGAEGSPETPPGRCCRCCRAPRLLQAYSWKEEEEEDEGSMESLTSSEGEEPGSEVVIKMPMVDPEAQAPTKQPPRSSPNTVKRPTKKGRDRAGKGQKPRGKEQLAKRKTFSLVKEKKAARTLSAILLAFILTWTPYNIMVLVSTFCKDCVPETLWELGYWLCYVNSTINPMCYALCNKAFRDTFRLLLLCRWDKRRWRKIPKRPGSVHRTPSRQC
CHRM5 PAM – CHRM5 positive allosteric modulation | P08912 | CHO-K1 hM5, Fluo-8 calcium, ACh EC20 PAM; 0% = ACh EC20, 100% = ACh EC100 | activation, % at 3 µM | 360,000 compounds, 0.3% hits;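 active = activation above the run cutoff, the mean activation of all test compounds plus 3 SD, cut at about 18% in these data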
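Measured by: Fluo-8 calcium fluorescence; material: human M5 receptor in CHO-K1 cells; schedule: Post-acetylcholine fluorescence recording 140 s; benchmarks: low control EC20 acetylcholine (0%), high control EC100 acetylcholine (100%); read-out: Max/basal fluorescence ratio as % of EC20–EC100 ACh window; compound: single dose, 3 µM nominal final test concentration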
M5 antag – antagonists of human muscarinic M5 receptor (CHRM5). P08912. CHO-hM5 cells, Fluo-8 calcium fluorescence, ACh EC80. inhibition, % at 3 µM. 360,000 compounds, 0.59% hits;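 active = inhibition above a per-plate cutoff, the mean of that plate's test compounds plus 3 SD, cut at about 27% in these data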;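 also: 0% = acetylcholine EC80 with DMSO and 100% = DMSO without agonist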
M1 ag – human M1 muscarinic receptor agonism | P11229 | CHO-K1 hM1, Fluo-8 calcium fluorescence, agonist mode; 0% DMSO, 100% acetylcholine EC100 | activation, % at 3 µM | 360,000 compounds, 0.33% hits | AID 588814;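 active = activation above the run's mean compound activation plus 3 SD, cut at about 16% in these data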;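 also: peak over basal fluorescence ratio within a 140 s kinetic read after compound addition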
M1 PAM – potentiates human M1 receptor response to acetylcholine. P11229. 360,000 compounds, 0.088% hits. CHO-K1 hM1, Fluo-8 calcium fluorescence, ACh EC20; 0% = ACh EC20, 100% = maximal ACh. activation, % at 3 µM; in the data active = activation above about 19%, passing the limit was not always enough
Active calls of the source: *.

SMILES | CHRM5 agonist | CHRM1 antagonist | CHRM5 PAM | M5 antag | M1 ag | M1 PAM
O=C(C[C@@H]1C/C=C\CCC(=O)O[C@H](c2ccccc2)CNC1=O)N[C@H](CO)Cc1ccccc1 | 2 | 3 | -2 | 9 | 18* | 6
O=C(C1=C(O)C(=O)N(c2nccs2)C1c1ccccc1)c1cc2ccccc2o1 (configuration not stated) | 65* | 8 | -24 | 8 | 8 | -8
COC(=O)c1ccc(CN2CCC(n3nccc3NC(=O)C3CC3)CC2)cc1 | -6 | -7 | 0 | 4 | 19* | 5
Cc1nn(Cc2ccccc2)c(C)c1NC(=O)CCCn1nc([N+](=O)[O-])cc1C | -1 | -2 | -3 | 6 | -4 | 2
CCNC(=O)C1(C)CCN(C(=O)c2ccccc2OC(F)(F)F)C1 (configuration not stated) | 1 | -11 | -2 | 3 | -4 | 10
CCCN(CCC)S(=O)(=O)c1ccc(C(=O)NCc2n[nH]c(=S)n2-c2ccc(Cl)c(Cl)c2)cc1 | -4 | -12 | 14 | -7 | -12 | 14
CCCCCCN1C[C@@H](n2cc(-c3ccc(F)cc3)nn2)[C@H](O)C[C@@H]1c1ccccc1 | -2 | -5 | -2 | -8 | -5 | 2
Cc1ccccc1-c1cc(=O)c2c(O)cccc2o1 | -3 | -10 | 4 | -3 | -5 | 2
COc1ccc(-c2nc3c(Cl)cc(C(F)(F)F)cn3c2Cc2ccc(C)cc2)cc1OC | 2 | -17 | 3 | -10 | -3 | -4
O=C(Cn1nnc(-c2ccc(CN3CCOCC3)cc2)n1)N(c1ccccc1)c1ccccc1 | 1 | 6 | 23* | 2 | -4 | 1
CCn1nnnc1SCC(=O)NCc1cccs1 | -5 | 5 | 18* | -3 | -2 | -1
CC(C)Cc1ccc(C(C)C(=O)Nc2cccnc2)cc1 (configuration not stated) | 32* | 32* | -15 | 15 | 13 | -15
CCCCc1ccc(NC(=S)N2CCN(c3ccccn3)CC2)cc1 | -3 | -6 | -6 | 1 | -6 | -2
Cc1cc(O)ccc1NC(=O)CCN1C(=O)c2ccc([N+](=O)[O-])cc2C1=O | -1 | 2 | -1 | 5 | -3 | 28*
CCN(CC)c1ccc(C(=C2C=CC(=[N+](CC)CC)C=C2)c2ccccc2)cc1 | 30* | 97* | -46 | 85* | 26* | -34
Cc1ccc(S(=O)(=O)NCCC(=O)NC(C)CCc2ccccc2)cc1 (configuration not stated) | 0 | -18 | -4 | 3 | -1 | 4
CC(=O)c1ccc(NC(=O)CSc2nnc3ccc(-c4ccccn4)nn23)cc1 | 2 | -4 | 8 | -8 | 2 | 12
Cc1ccc(NC(=O)C2C3CCC(O3)C2C(=O)O)c(Br)c1 (configuration not stated) | 4 | -16 | 19* | -5 | -3 | 11
CC1(C)CC(NC(=O)c2ccccc2C(=O)NC2CC(C)(C)NC(C)(C)C2)CC(C)(C)N1 | -4 | -13 | 5 | -3 | -9 | 10
COc1ccccc1C(=O)NC(=O)CSc1nnc(C)s1 | -1 | -10 | 2 | 1 | -2 | 9
CCCc1nc2oc3c(Cl)ncnc3c2c2c1CCCC2 | -3 | 52* | -12 | -1 | -7 | -24
COc1ccc(CN2C(=O)/C(=C/c3ccncc3)SC2=S)cc1 | 9 | -10 | 10 | 5 | 4 | 24*
CC(=O)NCCNC(=O)c1ccc(NC2=NC3CS(=O)(=O)CC3S2)cc1 (configuration not stated) | 3 | -19 | 27* | 29* | -3 | 8
CS(=O)(=O)Nc1cccc(-c2cn3c(n2)SCC3)c1 | -7 | 5 | -5 | 31* | -1 | 12
